How the values were obtained:
[1] = test system: Rattus norvegicus; test: Biodistribution in Sprague-Dawley rat lungs(2) 15 minutes after intravenous administration, [99mTc]/[125I]IAP ratio); type: ADME, organism-based, Lung; details: in vivo, 0.25 h
Method in brief: (§1)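 99mTc complex and [125I]iodoantipyrine were co-injected iv into rats. Rats were killed by cardiectomy at 2 or 15 min, and organs were excised, weighed and gamma-counted in two channels with spillover correction. The ratio is 99mTc percent dose divided by 125I percent dose in the same organ, averaged over three rats. Radiochemical purity of the complexes was >95% by reversed-phase HPLC.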

[2] = test system: Rattus norvegicus; test: Biodistribution in Sprague-Dawley rat muscle 2 minutes after intravenous administration, [99mTc]/[125I]IAP ratio); type: ADME, organism-based, Muscle tissue; details: in vivo; method in brief: as §1
[3] = test system: Rattus norvegicus; test: Biodistribution in Sprague-Dawley rat stomach 2 minutes after intravenous administration, [99mTc]/[125I]IAP ratio); type: ADME, organism-based; details: in vivo; method in brief: as §1
[4] = test system: Rattus norvegicus; test: Biodistribution in Sprague-Dawley rat blood 15 minutes after intravenous administration, [99mTc]/[125I]IAP ratio); type: ADME, organism-based; details: in vivo, 0.25 h; method in brief: as §1
[5] = Partition coefficient was determined atpH 7.0.; type: ADME; details: octanol/water, pH 7
Method in brief: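 99mTc-labelled BAT complex shaken with 3 g each of 1-octanol and 0.1 M phosphate buffer (pH 7.0), vortexed 3 min at room temperature, centrifuged 5 min. Two 0.5 g samples per layer counted in a well counter; PC = cpm/g octanol over cpm/g buffer. Octanol layer repartitioned until values were consistent; usually repeated three times.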

[6] = test system: Rattus norvegicus; test: Biodistribution in Sprague-Dawley rat liver 15 minutes after intravenous administration, [99mTc]/[125I]IAP ratio); type: ADME, organism-based; details: in vivo, 0.25 h; method in brief: as §1
[7] = test system: Rattus norvegicus; test: Biodistribution in Sprague-Dawley rat thyroid 2 minutes after intravenous administration, [99mTc]/[125I]IAP ratio); type: ADME, organism-based, Thyroid gland; details: in vivo; method in brief: as §1
[8] = test system: Rattus norvegicus; test: Biodistribution in Sprague-Dawley rat small intestine 2 minutes after intravenous administration, [99mTc]/[125I]IAP ratio); type: ADME, organism-based; details: in vivo; method in brief: as §1
[9] = test system: Rattus norvegicus; test: Biodistribution in Sprague-Dawley rat small intestine 15 minutes after intravenous administration, [99mTc]/[125I]IAP ratio); type: ADME, organism-based; details: in vivo, 0.25 h; method in brief: as §1
[10] = test system: Rattus norvegicus; test: Biodistribution in Sprague-Dawley rat spleen 2 minutes after intravenous administration, [99mTc]/[125I]IAP ratio); type: ADME, organism-based; details: in vivo; method in brief: as §1
[11] = test system: Rattus norvegicus; test: Biodistribution in Sprague-Dawley rat brain 2 minutes after intravenous administration, [99mTc]/[125I]IAP ratio); type: ADME, organism-based; details: in vivo; method in brief: as §1
[12] = test system: Rattus norvegicus; test: Biodistribution in Sprague-Dawley rat brain 15 minutes after intravenous administration, [99mTc]/[125I]IAP ratio); type: ADME, organism-based; details: in vivo, 0.25 h; method in brief: as §1
[13] = test system: Rattus norvegicus; test: Biodistribution in Sprague-Dawley rat kidneys(2) 15 minutes after intravenous administration, [99mTc]/[125I]IAP ratio); type: ADME, organism-based, Kidney; details: in vivo, 0.25 h; method in brief: as §1
[14] = test system: Rattus norvegicus; test: Biodistribution in Sprague-Dawley rat skin 2 minutes after intravenous administration, [99mTc]/[125I]IAP ratio); type: ADME, organism-based, Zone of skin; details: in vivo; method in brief: as §1
[15] = test system: Rattus norvegicus; test: Biodistribution in Sprague-Dawley rat liver 2 minutes after intravenous administration, [99mTc]/[125I]IAP ratio); type: ADME, organism-based; details: in vivo; method in brief: as §1
[16] = species: Homo sapiens; test: The human serum protein binding activity was determined; type: functional
Method in brief: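 Equilibrium dialysis: 0.4 mL pooled human serum against 0.4 mL 0.15 M phosphate buffer pH 7.4 containing 99mTc complex (~0.025 μCi), rotated 18 h at 37 °C. Both sides weighed and counted; percent free = buffer/serum radioactivity concentration ratio × 100. Membrane counted afterwards to check membrane binding.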

[17] = test system: Rattus norvegicus; test: Biodistribution in Sprague-Dawley rat lungs(2) 2 minutes after intravenous administration, [99mTc]/[125I]IAP ratio); type: ADME, organism-based, Lung; details: in vivo; method in brief: as §1
[18] = test system: Rattus norvegicus; test: Biodistribution in Sprague-Dawley rat muscle 15 minutes after intravenous administration, [99mTc]/[125I]IAP ratio); type: ADME, organism-based, Muscle tissue; details: in vivo, 0.25 h; method in brief: as §1
[19] = test system: Rattus norvegicus; test: Biodistribution in Sprague-Dawley rat skin 15 minutes after intravenous administration, [99mTc]/[125I]IAP ratio); type: ADME, organism-based, Zone of skin; details: in vivo, 0.25 h; method in brief: as §1
[20] = test system: Rattus norvegicus; test: Biodistribution in Sprague-Dawley rat blood 2 minutes after intravenous administration, [99mTc]/[125I]IAP ratio); type: ADME, organism-based; details: in vivo; method in brief: as §1
[21] = test system: Rattus norvegicus; test: Biodistribution in Sprague-Dawley rat spleen 15 minutes after intravenous administration, [99mTc]/[125I]IAP ratio); type: ADME, organism-based; details: in vivo, 0.25 h; method in brief: as §1
[22] = test system: Rattus norvegicus; test: Biodistribution in Sprague-Dawley rat heart 2 minutes after intravenous administration, [99mTc]/[125I]IAP ratio); type: ADME, organism-based; details: in vivo; method in brief: as §1
[23] = test system: Rattus norvegicus; test: Biodistribution in Sprague-Dawley rat kidneys(2) 2 minutes after intravenous administration, [99mTc]/[125I]IAP ratio); type: ADME, organism-based, Kidney; details: in vivo; method in brief: as §1
[24] = test system: Rattus norvegicus; test: Biodistribution in Sprague-Dawley rat thyroid 15 minutes after intravenous administration, [99mTc]/[125I]IAP ratio); type: ADME, organism-based, Thyroid gland; details: in vivo, 0.25 h; method in brief: as §1
[25] = test system: Rattus norvegicus; test: Biodistribution in Sprague-Dawley rats heart 15 minutes after intravenous administration, [99mTc]/[125I]IAP ratio); type: ADME, organism-based; details: in vivo, 0.25 h; method in brief: as §1
[26] = test system: Rattus norvegicus; test: Biodistribution in Sprague-Dawley rat stomach 15 minutes after intravenous administration, [99mTc]/[125I]IAP ratio); type: ADME, organism-based; details: in vivo, 0.25 h; method in brief: as §1

Work on `CC(C)(S)CNCC(CO)NCC(C)(C)S.Cl.Cl` (stereo unspecified) yielded a Dose [1] of 1.31%, a Dose [2] of 13.4% and a Dose [3] of 1.12%. The Dose [4] was 9.14%, the Partition coefficient [5] was 64.5 and the Dose [6] was 16.8%. For the same compound, the Dose [7] was 0.088%, the Dose [8] was 4.46% and the Dose [9] was 19.5%. The Dose [10] was 0.349%, the Dose [11] was 0.24% and the Dose [12] was 0.15%. For the same compound, the Dose [13] was 2.39%, the Dose [14] was 6.72% and the Dose [15] was 16.7%. The Free [16] was 42.5%, the Dose [17] was 2.27% and the Dose [18] was 14.9%. It also gave a Dose [19] of 6.53%, a Dose [20] of 18.1% and a Dose [21] of 0.309%. It also gave a Dose [22] of 0.887%, a Dose [23] of 2.21% and a Dose [24] of 0.053%. For the same compound, the Dose [25] was 0.3% and the Dose [26] was 0.85%.

From ChEMBL document CHEMBL1123041, “Synthesis of new bis(aminoethanethiol) (BAT) derivatives: possible ligands for 99mTc brain imaging agents” (J Med Chem, 1985)
